Assay [1] deals with Coagulation factor X (Homo sapiens, UniProt P00742). Nature of the assay: The inhibition constant against human Coagulation factor X.
Assay [2] is described as follows: The Anti-coagulant activity was tested by measuring activated partial thromboplastin time (aPTT). The class given is functional. Summed up: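 Human citrated plasma (blood 9:1 with 0.11 mol/L sodium citrate, spun 3000 rpm 10 min, RT, used within 8 h) plus aPTT reagent and compound in DMSO (DMSO-only control), 3 min at 37 °C in a coagulometer; clotting time recorded at 1000, 200, 100, 10, 1 μM in plasma. ED200 (aPTT-doubling concentration) from nonlinear fit of y = a + b·x^c; quadruplicate determinations.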

The target in assay [3] is T1, Prothrombin (Homo sapiens, UniProt P00734). Description: The Anti-coagulant activity was tested by measuring thrombin clotting time (TT). It is filed as functional. In outline:
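Thrombin clotting time in human citrated plasma (blood 9:1 with 0.11 mol/L citrate, spun 3000 rpm 10 min, stored RT ≤8 h); plasma with compound in DMSO or DMSO control incubated 2 min at 37 °C in coagulometer. Clotting measured at 500, 100, 50, 5, 0.5 μM in plasma; doubling concentration (ED200) obtained by nonlinear regression of y = a + b·x^c.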

Assay [4] has as its target T1, Prothrombin. Description: The inhibition constant against human thrombin.
In assay [5] the target is Trypsin (Homo sapiens, UniProt P07477+P07478+P35030). Description: The inhibition constant against human trypsin. The class given is protein assay.
Assay [6] has as its target Plasminogen (Homo sapiens, UniProt P00747). Description: The inhibition constant against human plasmin.

Results on 25 compounds are retold here after ChEMBL document CHEMBL1131421, “Tetrahydro-isoquinoline-based factor Xa inhibitors” (J Med Chem, 1998).

In general, Ki refers to a measure of affinity in units of concentration, obtained from inhibition or displacement. Lower therefore signals higher affinity.

Sequence of Plasminogen (P00747 97-580 limits assumed): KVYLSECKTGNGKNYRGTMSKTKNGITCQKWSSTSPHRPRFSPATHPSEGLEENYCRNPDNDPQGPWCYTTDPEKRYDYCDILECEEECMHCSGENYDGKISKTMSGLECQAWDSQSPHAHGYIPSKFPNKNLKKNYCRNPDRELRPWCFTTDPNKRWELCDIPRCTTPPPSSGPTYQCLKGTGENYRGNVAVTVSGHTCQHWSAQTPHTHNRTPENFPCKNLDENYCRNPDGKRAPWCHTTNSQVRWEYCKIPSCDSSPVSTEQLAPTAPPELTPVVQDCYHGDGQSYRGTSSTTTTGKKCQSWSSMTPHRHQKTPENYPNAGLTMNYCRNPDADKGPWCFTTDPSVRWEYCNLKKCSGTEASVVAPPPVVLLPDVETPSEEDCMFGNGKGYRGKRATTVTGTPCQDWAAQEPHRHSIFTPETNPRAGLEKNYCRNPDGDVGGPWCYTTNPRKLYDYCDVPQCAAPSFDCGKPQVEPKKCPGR
Sequence of Plasminogen (P00747 581-810 limits assumed): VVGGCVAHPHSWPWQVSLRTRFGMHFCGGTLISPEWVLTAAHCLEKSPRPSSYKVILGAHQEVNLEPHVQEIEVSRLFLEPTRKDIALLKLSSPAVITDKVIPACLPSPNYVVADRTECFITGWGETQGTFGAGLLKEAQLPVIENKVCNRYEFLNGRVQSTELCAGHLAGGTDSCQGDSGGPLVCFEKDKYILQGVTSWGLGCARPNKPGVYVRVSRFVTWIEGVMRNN
Sequence of Coagulation factor X (P00742 41-179 limits assumed): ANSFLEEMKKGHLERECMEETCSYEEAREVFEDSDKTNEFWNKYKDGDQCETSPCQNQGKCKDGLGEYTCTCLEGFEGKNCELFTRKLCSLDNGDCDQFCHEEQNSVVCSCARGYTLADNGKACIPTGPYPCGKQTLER
Sequence of Coagulation factor X (P00742 235-488 limits assumed): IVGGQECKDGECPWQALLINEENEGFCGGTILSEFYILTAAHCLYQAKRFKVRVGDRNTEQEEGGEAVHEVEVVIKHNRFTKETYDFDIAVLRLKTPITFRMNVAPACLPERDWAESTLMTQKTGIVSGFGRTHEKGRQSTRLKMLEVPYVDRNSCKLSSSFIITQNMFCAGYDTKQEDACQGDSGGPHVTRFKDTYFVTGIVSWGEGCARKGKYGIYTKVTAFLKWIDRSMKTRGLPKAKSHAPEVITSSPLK

As for `CCOC(=O)C(Oc1ccc2c(c1)CN(C(=N)N)CC2)c1ccc(O[C@H]2CCN(C(=N)N)C2)cc1` (stereo partly drawn), the inhibitory constant (Ki) stood at 0.2 µM in assay [1], 13 µM in assay [4], 2 µM in assay [5] and 45 µM in assay [6]. The results for the ED200 in assay [2] and in assay [3] were 10 µM and 300 µM, respectively.

Consider `CCOC(=O)C(Oc1ccc2c(c1)CN(C(=N)N)CC2)c1ccc(OC2CCN(C(C)=O)CC2)cc1` (stereo not drawn), for which the Ki was 3 µM in assay [1], over 100 µM in assay [4], 10 µM in assay [5] and 10 µM in assay [6]. Besides, the results for the ED200 in assay [2] and in assay [3] were 100 µM and 200 µM, respectively.

For the compound `C=CCOC(=O)N1CC[C@H](Oc2ccc(C(Oc3ccc4c(c3)CN(C(=N)N)CC4)C(=O)OCC)cc2)C1` (stereo partly drawn), the Ki in assay [1] is 0.2 µM; in assay [4], over 100 µM; in assay [5], 9 µM; in assay [6] it was 10 µM. For the same compound, the ED200 in assay [2] was found to be 200 µM; in assay [3], 500 µM.

Consider `CCOC(=O)C(Oc1ccc2c(c1)CN(C(=N)N)CC2)c1ccc(O[C@H]2CCN(C3=CC(=O)CC(C)(C)C3)C2)cc1` (stereo partly drawn), for which the Ki is 0.2 µM in assay [1], over 100 µM in assay [4], 10 µM in assay [5] and 50 µM in assay [6]. The values for the ED200 in assay [2] and in assay [3] were 24 µM and 90 µM, respectively.

For the compound `N=C(N)N1CCc2ccc(OC(C(=O)O)c3ccc(O[C@H]4CCNC4)cc3)cc2C1` (stereo partly drawn), the Ki was 1 µM in assay [1], over 100 µM in assay [4], 10 µM in assay [5] and 10 µM in assay [6]. The ED200 in assay [2] was 50 µM; in assay [3], over 500 µM.

In the case of `C=CCOC(=O)N1CCC(Oc2ccc(C(Oc3ccc4c(c3)CN(C(=N)N)CC4)C(=O)OCC)cc2)CC1` (stereo not drawn), the inhibition constant Ki was 3 µM in assay [1], 4 µM in assay [4] and 14 µM in assay [6]. Further, the ED200 is 260 µM in assay [2] and over 500 µM in assay [3].

In the case of `CC1(C)CC(=O)C=C(N2CC[C@H](Oc3ccc(C(Oc4ccc5c(c4)CN(C(=N)N)CC5)C(=O)O)cc3)C2)C1` (stereo partly drawn), the Ki in assay [1] was 0.2 µM; in assay [4], over 100 µM; in assay [5], 10 µM; in assay [6], 50 µM. For the same compound, the ED200 in assay [2] is 200 µM; in assay [3] it was over 500 µM.

Consider `COc1ccc(C(=N)N2CCC(Oc3ccc(C(Oc4ccc5c(c4)CN(C(=N)N)CC5)C(=O)O)cc3)CC2)cc1` (stereo not drawn), for which the Ki in assay [1] was 0.026 µM; in assay [4] it was over 100 µM; in assay [5] it was 0.2 µM. In addition, the ED200 in assay [2] is 7 µM; in assay [3] it was over 500 µM.

`N=C(N)N1CCc2ccc(OC(C(=O)O)c3ccc(OC4CCOCC4)cc3)cc2C1` (stereo not drawn): the Ki in assay [1] was 3 µM; in assay [4] it was over 100 µM; in assay [5] it was 12 µM; in assay [6] it was 25 µM. Besides, the ED200 in assay [2] and in assay [3] was over 500 µM in each case.

`CCOC(=O)C(Oc1ccc2c(c1)CN(C(=N)N)CC2)c1ccc(OC2CCN(C(=N)N)CC2)cc1` (stereo not drawn): the Ki in assay [1] was 0.028 µM; in assay [4] it was 8 µM; in assay [5], 0.2 µM; in assay [6] it was 25 µM. Besides, the values for the ED200 in assay [2] and in assay [3] were 3 µM and 54 µM, respectively.

On to `C=CCN1CC[C@H](Oc2ccc(C(Oc3ccc4c(c3)CN(C(=N)N)CC4)C(=O)OCC)cc2)C1` (stereo partly drawn), for which the Ki was 1 µM in assay [1], over 100 µM in assay [4], 10 µM in assay [5] and 50 µM in assay [6]. In addition, the ED200 in assay [2] turned out to be 27 µM; in assay [3] it was 240 µM.

Regarding `CCOC(=O)C(Oc1ccc2c(c1)CN(C(=N)N)CC2)c1ccc(OC2CCN(C(=N)c3ccc(OC)cc3)CC2)cc1` (stereo not drawn), the Ki worked out at 0.021 µM in assay [1], 5 µM in assay [4] and 0.2 µM in assay [5]. Moreover, the ED200 came to 6 µM in assay [2] and 32 µM in assay [3].

As to `CC(=N)N1CC[C@H](Oc2ccc(C(Oc3ccc4c(c3)CN(C(=N)N)CC4)C(=O)O)cc2)C1` (stereo partly drawn), the Ki in assay [1] is 0.08 µM; in assay [4] it was over 100 µM; in assay [5] it was 10 µM. Further, the ED200 in assay [2] was 30 µM; in assay [3], over 500 µM.

Turning to `CCOC(=O)C(Oc1ccc2c(c1)CN(C(=N)N)CC2)c1ccc(OC2CCNCC2)cc1` (stereo not drawn), the Ki in assay [1] was 2 µM; in assay [4], 16 µM; in assay [5], 3 µM; in assay [6], 25 µM. The results for the ED200 in assay [2] and in assay [3] were 26 µM and 71 µM, respectively.

`N=C(N)N1CCC(Oc2ccc(C(Oc3ccc4c(c3)CN(C(=N)N)CC4)C(=O)O)cc2)CC1` (stereo not drawn): the Ki was 0.044 µM in assay [1], over 100 µM in assay [4], 0.2 µM in assay [5] and 44 µM in assay [6]. For the same compound, the ED200 in assay [2] was 9 µM; in assay [3] it was over 500 µM.

For the compound `CCOC(=O)C(Oc1ccc2c(c1)CN(C(=N)N)CC2)c1ccc(O[C@H]2CCN(C(C)=N)C2)cc1` (stereo partly drawn), the inhibition constant Ki in assay [1] was 0.1 µM; in assay [4], over 100 µM; in assay [5], 2 µM. Also, the values for the ED200 in assay [2] and in assay [3] were 10 µM and 100 µM, respectively.

As for `CCOC(=O)C(Oc1ccc2c(c1)CN(C(=N)N)CC2)c1ccc(OC2CCN(C(C)=N)CC2)cc1` (stereo not drawn), the inhibition constant (Ki) in assay [1] came to 0.03 µM; in assay [4] it was 15 µM; in assay [5], 0.4 µM; in assay [6], 25 µM. For the same compound, the ED200 worked out at 3 µM in assay [2] and 53 µM in assay [3].

Regarding `CC(=O)N1CCC(Oc2ccc(C(Oc3ccc4c(c3)CN(C(=N)N)CC4)C(=O)O)cc2)CC1` (stereo not drawn), the Ki was 0.4 µM in assay [1], over 100 µM in assay [4] and 5 µM in assay [5]. Besides, the results for the ED200 in assay [2] and in assay [3] were 150 µM and over 500 µM, respectively.

On to `CCOC(=O)C(Oc1ccc2c(c1)CN(C(=N)N)CC2)c1ccc(OC2CCOCC2)cc1` (stereo not drawn), for which the Ki in assay [1] came out at 2 µM; in assay [4] it was 8 µM; in assay [5], 3 µM; in assay [6], 26 µM. The ED200 in assay [2] stood at 250 µM; in assay [3], 500 µM.

Regarding `CCOC(=O)C(Oc1ccc2c(c1)CN(C(=N)N)CC2)c1ccc(OC2CCN(C(=N)CC)CC2)cc1` (stereo not drawn), the values for the Ki in assay [1], in assay [4] and in assay [5] were 0.03 µM, 20 µM and 0.08 µM, respectively. The figures for the ED200 in assay [2] and in assay [3] were 10 µM and 70 µM, respectively.

For `CC(=N)N1CC[C@H](Oc2ccc([C@H](Cc3ccc4ccc(C(=N)N)cc4c3)C(=O)O)cc2)C1.Cl` [DX-9065A HYDROCHLORIDE HYDRATE], the Ki in assay [5] is 2 µM; in assay [6] it was 11 µM.

As for `N=C(N)N1CCc2ccc(OC(C(=O)O)c3ccc(OC4CCNCC4)cc3)cc2C1` (stereo not drawn), the Ki in assay [1] was 2 µM; in assay [4], over 100 µM; in assay [5] it was 6 µM; in assay [6], 25 µM. For the same compound, the results for the ED200 in assay [2] and in assay [3] were 190 µM and over 500 µM, respectively.

For `CCOC(=O)C(Oc1ccc2c(c1)CN(C(=N)N)CC2)c1ccc(O[C@H]2CCNC2)cc1` (stereo partly drawn), the Ki in assay [1] is 0.4 µM; in assay [4] it was over 100 µM; in assay [5], 6 µM; in assay [6] it was 40 µM. Moreover, the ED200 in assay [2] is 26 µM; in assay [3], 140 µM.

Consider `N=C(N)N1CCc2ccc(OC(C(=O)O)c3ccc(O[C@H]4CCN(C(=N)N)C4)cc3)cc2C1` (stereo partly drawn), for which the Ki in assay [1] is 0.2 µM; in assay [4], over 100 µM; in assay [5] it was 1 µM. For the same compound, the ED200 in assay [2] was 40 µM; in assay [3], over 500 µM.

As to `CC(=N)N1CCC(Oc2ccc(C(Oc3ccc4c(c3)CN(C(=N)N)CC4)C(=O)O)cc2)CC1` (stereo not drawn), the Ki was 0.055 µM in assay [1], over 100 µM in assay [4], 2 µM in assay [5] and 52 µM in assay [6]. Further, the ED200 in assay [2] was 11 µM; in assay [3], over 500 µM.
